According to ChEMBL document CHEMBL4014345, “Development of Selective Clk1 and -4 Inhibitors for Cellular Depletion of Cancer-Relevant Proteins” (J Med Chem, 2017):
Active and inactive are the calls of the source. The calls are words filed in the database; no cut-off is given here.

How the values were obtained:
[1] = test system: HepG2; experiment: Cytotoxicity against human HepG2 cells assessed as growth inhibition after 5 days by MTT assay; format: functional; conditions: HepG2, 120 h
Summary of the method: (§1)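 They were seeded at 5000 cells per well onto compound or DMSO (0.2% final). Plates were kept 5 days at 37 °C in 5% CO2 with no medium change, then read by MTT.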

[2] = molecular target: SRSF protein kinase 2 (Homo sapiens) (UniProt P78362); experiment: Inhibition of SRPK2 (unknown origin) at 1 uM
Summary of the method: (§2)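 Tested in a commercial kinase profiling panel at an ATP concentration of 100 μM. Data are the mean of duplicates that differed by less than 7%.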

[3] = test system: MDA-MB-231; experiment: Down regulation of ERK2 expression in human MDA-MB-231 cells at 2.5 to 20 uM after 3 days by Western blot analysis; format: functional, cell-based
Summary of the method: (§3)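 T24 or MDA-MB-231 cells were grown in DMEM to 70% confluency. The medium was replaced with compound diluted in DMEM, and cells were kept 3 days. Total protein was immunoblotted with monoclonal antibodies in 3% BSA/PBS against EGFR, p70S6K α, PARP-1, ERK2, HDAC1, CD44, PCNA and GRP94.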

[4] = molecular target: Dual specificity protein kinase CLK1 (Homo sapiens, UniProt P49759); experiment: Inhibition of recombinant human GST-tagged Clk1 expressed in Escherichia coli using RS repeat substrate peptide after 15 mins in presence of [gamma-32]-ATP
[5] = organism: Homo sapiens; experiment: Inhibition of recombinant human casein kinase 2 using RRREDEESDDEE as substrate at 1 uM after 30 mins in presence of [gamma-32P]-ATP by scintillation counting method
[6] = molecular target: T1, Dual specificity protein kinase CLK1/CLK4 (Homo sapiens, UniProt Q9HAZ1+P49759); experiment: Inhibition of CLK1/4 in human T24 cells assessed as down regulation of EGFR expression at 10 uM after 3 days by Western blot analysis relative to control; format: cell-based; summary of the method: as §3
[7] = molecular target: Dual specificity tyrosine-phosphorylation-regulated kinase 3 (Homo sapiens) (UniProt O43781); experiment: Inhibition of DYRK3 (unknown origin) using KKISGRLSPIMTEQ-NH2 as substrate at 1 uM after 15 mins in presence of [gamma-32P]-ATP
[8] = molecular target: T1, Dual specificity protein kinase CLK1/CLK4; experiment: Inhibition of CLK1/4 in human MDA-MB-231 cells assessed as down regulation of EGFR expression at 10 uM after 3 days by Western blot analysis relative to control; format: cell-based; summary of the method: as §3
[9] = molecular target: T2, Dual specificity tyrosine-phosphorylation-regulated kinase 1A (Homo sapiens, UniProt Q13627); experiment: Inhibition of N-terminal His6-tagged recombinant human Dyrk1A expressed in Escherichia coli BL21 (DE3) using KKISGRLSPIMTEQ-NH2 as substrate at 1 uM after 15 mins in presence of [gamma-32]-ATP; conditions: 0.25 h
[10] = molecular target: T1, Dual specificity protein kinase CLK1/CLK4; experiment: Inhibition of CLK1/4 in human MDA-MB-231 cells assessed as down regulation of S6 kinase expression at 20 uM after 3 days by Western blot analysis relative to control; format: cell-based; summary of the method: as §3
[11] = molecular target: T2, Dual specificity tyrosine-phosphorylation-regulated kinase 1A; experiment: Inhibition of N-terminal His6-tagged recombinant human Dyrk1A expressed in Escherichia coli BL21 (DE3) using KKISGRLSPIMTEQ-NH2 as substrate after 15 mins in presence of [gamma-32]-ATP
[12] = test system: MDA-MB-231; experiment: Down regulation of PARP1 expression in human MDA-MB-231 cells at 2.5 to 20 uM after 3 days by Western blot analysis; format: functional, cell-based; summary of the method: as §3
[13] = molecular target: T1, Dual specificity protein kinase CLK1/CLK4; experiment: Inhibition of CLK1/4 in human MDA-MB-231 cells assessed as down regulation of S6 kinase expression at 2.5 uM after 3 days by Western blot analysis relative to control; format: cell-based; summary of the method: as §3
[14] = test system: T-24; experiment: Cytotoxicity against human T24 cells assessed as growth inhibition after 5 days by MTT assay; format: functional; conditions: T-24, 120 h; summary of the method: as §1
[15] = molecular target: Dual specificity protein kinase CLK2 (Mus musculus) (UniProt O35491); experiment: Inhibition of recombinant GST-tagged mouse CLK2 using GRSRSRSRSRSR as substrate at 1 uM after 30 mins in presence of [gamma-32P]-ATP by scintillation counting method
[16] = molecular target: T1, Dual specificity protein kinase CLK1/CLK4; experiment: Inhibition of CLK1/4 in human T24 cells assessed as down regulation of HDAC1 expression after 3 days by Western blot analysis; format: cell-based; summary of the method: as §3
[17] = molecular target: Serine/threonine-protein kinase 17A (Homo sapiens) (UniProt Q9UEE5); experiment: Inhibition of STK17A (unknown origin) at 1 uM after 15 mins; summary of the method: as §2
[18] = test system: T-24; experiment: Down regulation of ERK2 expression in human T24 cells at 1.25 to 10 uM after 3 days by Western blot analysis; format: functional, cell-based; summary of the method: as §3
[19] = molecular target: T1, Dual specificity protein kinase CLK1/CLK4; experiment: Inhibition of CLK1/4 in human T24 cells assessed as down regulation of HDAC1 expression at 10 uM after 3 days by Western blot analysis relative to control; format: cell-based; summary of the method: as §3
[20] = molecular target: T1, Dual specificity protein kinase CLK1/CLK4; experiment: Inhibition of CLK1/4 in human T24 cells assessed as down regulation of HDAC1 expression at 5 uM after 3 days by Western blot analysis relative to control; format: cell-based; summary of the method: as §3
[21] = molecular target: SRSF protein kinase 1 (Homo sapiens) (UniProt Q96SB4); experiment: Inhibition of SRPK1 (unknown origin) at 1 uM; summary of the method: as §2
[22] = molecular target: T1, Dual specificity protein kinase CLK1/CLK4; experiment: Inhibition of CLK1/4 in human HepG2 cells assessed as down regulation of HDAC1 expression at 20 uM after 3 days by Western blot analysis relative to control; format: cell-based
Summary of the method: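 HepG2 cells were grown in DMEM to 70% confluency, then the medium was replaced with compound diluted in DMEM. After 3 days, total protein was immunoblotted with monoclonal antibodies including HDAC1 and p70S6K.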

[23] = test system: T-24; experiment: Down regulation of PARP1 expression in human T24 cells at 1.25 to 10 uM after 3 days by Western blot analysis; format: functional, cell-based; summary of the method: as §3
[24] = test system: MDA-MB-231; experiment: Down regulation of CD44 expression in human MDA-MB-231 cells at 2.5 to 20 uM after 3 days by Western blot analysis; format: functional, cell-based; summary of the method: as §3
[25] = molecular target: T1, Dual specificity protein kinase CLK1/CLK4; experiment: Inhibition of CLK1/4 in human T24 cells assessed as down regulation of EGFR expression at 5 uM after 3 days by Western blot analysis relative to control; format: cell-based; summary of the method: as §3

Sequence of Serine/threonine-protein kinase 17A (Homo sapiens) (Q9UEE5 whole entry): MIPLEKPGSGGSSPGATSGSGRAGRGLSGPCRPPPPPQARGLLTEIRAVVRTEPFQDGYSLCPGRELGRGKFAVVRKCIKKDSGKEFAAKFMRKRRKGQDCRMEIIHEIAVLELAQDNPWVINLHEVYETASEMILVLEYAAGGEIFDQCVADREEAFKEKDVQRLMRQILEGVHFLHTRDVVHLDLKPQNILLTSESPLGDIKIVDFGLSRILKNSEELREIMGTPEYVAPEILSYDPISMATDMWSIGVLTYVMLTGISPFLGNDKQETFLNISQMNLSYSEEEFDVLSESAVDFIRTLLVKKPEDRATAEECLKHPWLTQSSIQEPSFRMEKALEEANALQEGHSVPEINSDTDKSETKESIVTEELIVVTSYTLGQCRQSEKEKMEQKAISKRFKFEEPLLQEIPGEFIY
Sequence of SRSF protein kinase 2 (Homo sapiens) (P78362 whole entry, looked up): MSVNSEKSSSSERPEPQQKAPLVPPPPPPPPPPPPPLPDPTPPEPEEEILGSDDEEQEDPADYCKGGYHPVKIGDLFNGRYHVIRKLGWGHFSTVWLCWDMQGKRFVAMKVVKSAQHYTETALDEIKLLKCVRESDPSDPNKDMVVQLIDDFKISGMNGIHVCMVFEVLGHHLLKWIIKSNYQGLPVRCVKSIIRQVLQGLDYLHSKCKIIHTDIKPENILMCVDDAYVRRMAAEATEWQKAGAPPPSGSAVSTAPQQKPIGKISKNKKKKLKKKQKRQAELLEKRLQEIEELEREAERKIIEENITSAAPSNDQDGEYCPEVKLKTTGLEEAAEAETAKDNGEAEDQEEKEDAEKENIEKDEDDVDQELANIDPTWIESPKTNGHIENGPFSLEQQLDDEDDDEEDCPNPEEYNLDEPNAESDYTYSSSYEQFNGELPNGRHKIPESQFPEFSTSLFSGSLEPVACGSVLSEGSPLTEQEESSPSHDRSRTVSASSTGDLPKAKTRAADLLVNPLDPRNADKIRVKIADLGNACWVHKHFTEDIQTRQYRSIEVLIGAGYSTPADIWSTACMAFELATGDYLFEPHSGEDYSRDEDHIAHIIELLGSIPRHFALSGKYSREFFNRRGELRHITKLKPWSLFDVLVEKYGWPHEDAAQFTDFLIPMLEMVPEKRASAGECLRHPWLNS
Sequence of Dual specificity protein kinase CLK2 (Mus musculus) (O35491 whole entry, looked up): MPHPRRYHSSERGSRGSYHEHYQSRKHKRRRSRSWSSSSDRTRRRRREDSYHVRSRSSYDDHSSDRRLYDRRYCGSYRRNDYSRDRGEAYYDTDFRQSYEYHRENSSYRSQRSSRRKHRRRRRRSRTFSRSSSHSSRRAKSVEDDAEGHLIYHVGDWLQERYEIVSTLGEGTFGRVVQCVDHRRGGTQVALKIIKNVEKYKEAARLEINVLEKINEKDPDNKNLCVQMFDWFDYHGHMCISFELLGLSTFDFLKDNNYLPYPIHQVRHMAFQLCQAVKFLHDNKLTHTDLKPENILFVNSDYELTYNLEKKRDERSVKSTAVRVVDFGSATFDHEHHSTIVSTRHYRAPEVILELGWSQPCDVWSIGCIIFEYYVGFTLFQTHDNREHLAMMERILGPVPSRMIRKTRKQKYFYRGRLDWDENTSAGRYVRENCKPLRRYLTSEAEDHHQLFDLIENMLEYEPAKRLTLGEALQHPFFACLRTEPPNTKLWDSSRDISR
Sequence of Dual specificity protein kinase CLK1 (P49759 whole entry): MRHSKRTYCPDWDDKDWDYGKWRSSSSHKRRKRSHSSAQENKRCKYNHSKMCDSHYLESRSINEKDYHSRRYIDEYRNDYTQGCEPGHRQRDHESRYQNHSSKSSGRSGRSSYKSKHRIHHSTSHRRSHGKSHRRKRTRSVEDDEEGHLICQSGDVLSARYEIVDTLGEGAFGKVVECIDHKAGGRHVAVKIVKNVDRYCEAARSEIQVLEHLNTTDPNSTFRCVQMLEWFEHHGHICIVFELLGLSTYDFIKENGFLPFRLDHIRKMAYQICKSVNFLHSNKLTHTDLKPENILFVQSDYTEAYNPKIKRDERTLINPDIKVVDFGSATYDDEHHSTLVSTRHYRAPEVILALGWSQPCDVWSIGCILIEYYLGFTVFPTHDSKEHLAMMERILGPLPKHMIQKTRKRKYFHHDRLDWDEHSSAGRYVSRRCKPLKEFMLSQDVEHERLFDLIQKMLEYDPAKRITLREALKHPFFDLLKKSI
Sequence of SRSF protein kinase 1 (Homo sapiens) (Q96SB4 whole entry): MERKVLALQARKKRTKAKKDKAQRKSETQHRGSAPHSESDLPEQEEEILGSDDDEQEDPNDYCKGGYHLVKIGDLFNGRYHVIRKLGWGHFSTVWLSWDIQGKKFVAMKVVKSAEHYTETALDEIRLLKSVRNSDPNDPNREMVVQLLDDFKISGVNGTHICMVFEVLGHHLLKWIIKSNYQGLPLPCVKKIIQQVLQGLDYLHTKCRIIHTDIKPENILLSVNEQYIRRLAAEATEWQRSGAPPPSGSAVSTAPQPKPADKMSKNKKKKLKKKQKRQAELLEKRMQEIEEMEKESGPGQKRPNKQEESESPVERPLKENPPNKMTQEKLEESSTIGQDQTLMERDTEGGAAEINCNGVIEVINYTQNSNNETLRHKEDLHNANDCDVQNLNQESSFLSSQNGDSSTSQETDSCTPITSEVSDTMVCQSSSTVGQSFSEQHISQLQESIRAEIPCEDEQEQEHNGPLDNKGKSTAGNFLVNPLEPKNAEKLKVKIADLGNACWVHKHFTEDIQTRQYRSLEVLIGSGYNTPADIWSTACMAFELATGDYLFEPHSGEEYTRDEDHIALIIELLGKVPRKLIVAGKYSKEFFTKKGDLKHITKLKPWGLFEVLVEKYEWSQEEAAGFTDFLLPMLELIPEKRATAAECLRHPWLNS
Sequence of Dual specificity tyrosine-phosphorylation-regulated kinase 3 (Homo sapiens) (O43781 whole entry): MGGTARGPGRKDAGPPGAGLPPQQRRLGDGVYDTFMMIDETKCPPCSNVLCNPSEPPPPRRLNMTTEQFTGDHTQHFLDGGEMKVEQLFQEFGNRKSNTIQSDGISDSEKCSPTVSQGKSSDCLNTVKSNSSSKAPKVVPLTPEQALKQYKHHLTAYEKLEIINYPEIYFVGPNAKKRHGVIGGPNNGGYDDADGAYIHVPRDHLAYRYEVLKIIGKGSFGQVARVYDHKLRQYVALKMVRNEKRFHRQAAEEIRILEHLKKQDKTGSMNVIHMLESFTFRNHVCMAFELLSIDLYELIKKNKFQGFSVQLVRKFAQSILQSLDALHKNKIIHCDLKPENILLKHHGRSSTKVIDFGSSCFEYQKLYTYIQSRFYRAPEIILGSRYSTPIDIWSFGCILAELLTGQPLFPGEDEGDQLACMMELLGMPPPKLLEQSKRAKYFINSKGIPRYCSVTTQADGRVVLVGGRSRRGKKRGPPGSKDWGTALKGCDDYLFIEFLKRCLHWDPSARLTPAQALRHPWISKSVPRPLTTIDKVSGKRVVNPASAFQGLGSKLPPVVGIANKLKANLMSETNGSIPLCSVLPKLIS

With `COc1ccc2sc(C(=O)N(C)Cc3cccc(F)c3)cc2c1` as the molecule, how does the GI50 [1] read?
Its GI50 is 2.8 µM.

And the inhibition [2]?
Its inhibition is 7%.

And the Activity [3]?
The Activity was “inactive”.

And the IC50 [4]?
Its IC50 is 0.0069 to 0.007 µM.

And the inhibition [5]?
The inhibition was 1.4%.

And the inhibition [6]?
The inhibition was 59.7%.

And the inhibition [7]?
Its inhibition is “inactive”.

What about the inhibition [8] of the same molecule?
The inhibition was 54.1%.

And the inhibition at 1 µM [9]?
Its inhibition at 1 µM is 72%.

What about the inhibition [10] of the same molecule?
The inhibition was 41.4%.

And the IC50 [11]?
The IC50 was 0.34 µM.

And the Activity [12]?
Its Activity is “inactive”.

What about the inhibition [13] of the same molecule?
The inhibition was 12.1%.

What about the GI50 [14] of the same molecule?
The GI50 was 0.6 µM.

And the inhibition [15]?
The inhibition was 86%.

And the IC50 [16]?
The IC50 was 9.5 µM.

What about the inhibition [16] of the same molecule?
The inhibition was “Dose-dependent effect”.

And the inhibition [17]?
The inhibition was 32%.

And the Activity [18]?
Its Activity is “inactive”.

And the inhibition [19]?
The inhibition was 50.2%.

What about the inhibition [20] of the same molecule?
Its inhibition is 47.6%.

What about the inhibition [21] of the same molecule?
The inhibition was 2%.

And the inhibition [22]?
Its inhibition is 44%.

What about the Activity [23] of the same molecule?
Its Activity is “inactive”.

And the Activity [24]?
Its Activity is “inactive”.

What about the inhibition [25] of the same molecule?
Its inhibition is 52.6%.
